Common to all, as to type: functional
Assay [1] deals with Staphylococcus aureus. The experiment in a line: Compound was tested for antibacterial activity against Staphylococcus aureus ATCC 9144. A digest of the protocol: (§1)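 MICs were found by agar dilution. Test compounds were dissolved in water or in dimethyl sulfoxide, and the mixture was added to the agar before it set.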
The subject of assay [2] is Staphylococcus aureus. The experiment in a line: Compound was tested for antibacterial activity against Staphylococcus aureus WSU-196E. The procedure, abridged:
as §1

Assay [3] concerns Corynebacterium diphtheriae. Put plainly: Compound was tested for antibacterial activity against Corynebacterium diphtheria WSU. The procedure, abridged:
as §1

The test system of the next assay is Streptococcus pyogenes. The experiment in a line: Compound was tested for antibacterial activity against Strep. pyogenes ATCC 19615. A digest of the protocol:
as §1

For another assay, the species on record is Rattus norvegicus. Put plainly: Compound was tested for effect of glycoside on superoxide production in rat heart sarcosomes. On the set-up: unit not given here. The procedure, abridged:
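Male Sprague-Dawley rat ventricles were homogenized in 100 mM KCl, 5 mM histidine, pH 7.3. The microsomal (sarcosomal) pellet was taken at 100000g and resuspended in 0.15 M K3PO4, 1 mM EDTA, pH 7.4. Sarcosomes came from six rats prepared concurrently. Each 1 mL reaction held acetylated cytochrome c (38-53 nmol), 300-500 µg protein and 0.1 mM compound. NADPH started the reaction. A550 rise was followed at 37 °C and reported as mean ± SEM, N = 3, with an F test.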

The test system of assay [4] is Staphylococcus aureus. The experiment in a line: Compound was tested for antibacterial activity against Staphylococcus aureus ATCC 25923. A digest of the protocol:
as §1

The next assay has as its system Bacillus subtilis. Put plainly: Compound was tested for antibacterial activity against Bacillus subtilis ATCC E6051. The procedure, abridged:
as §1

Assay [5] relates to Staphylococcus epidermidis. Put plainly: Compound was tested for antibacterial activity against Staph. epidermidis ATCC 12228. A digest of the protocol: as §1
The test system of a further assay is Bacillus cereus. Put plainly: Compound was tested for antibacterial activity against Bacillus cereus WSU-60. A digest of the protocol: as §1

The text below walks through data of ChEMBL document CHEMBL1123433, “Synthesis of anthraquinonyl glucosaminosides and studies on the influence of aglycone hydroxyl substitution on superoxide generation, DNA binding, and antimicrobial properties” (J Med Chem, 1986).

Values after ≈ are worked out from the molar mass of the structure shown.

In general, MIC refers to the lowest concentration found to suppress growth.

Turning to `NC1C(OCc2cc(O)c3c(c2O)C(=O)c2ccccc2C3=O)OC(O)C(O)C1O` (configuration not stated), the MIC in the assay on Staphylococcus aureus [1] was 50 µg/mL (≈ 120 µM); against Staphylococcus aureus [2], above 200 µg/mL; in [3], 100 µg/mL (≈ 240 µM); in the assay on Streptococcus pyogenes, 10 µg/mL (≈ 24 µM); in the assay with Staphylococcus aureus [4], 100 µg/mL (≈ 240 µM); with Bacillus subtilis it was 50 µg/mL (≈ 120 µM). Besides, the figures for the minimum inhibitory concentration (MIC) (in assay [5]; in the assay on Bacillus cereus) were 20 µg/mL (≈ 47.9 µM) and 50 µg/mL (≈ 120 µM), respectively. In the assay filed under Rattus norvegicus, the Activity amounted to 12.8.

As to `NC1C(OCc2ccc3c(c2O)C(=O)c2ccccc2C3=O)OC(O)C(O)C1O` (configuration not stated), the minimal inhibitory concentration (MIC) against Staphylococcus aureus [1] was 200 µg/mL (≈ 498 µM); against Staphylococcus aureus [2], 200 µg/mL (≈ 498 µM); in assay [3] it was 100 µg/mL (≈ 249 µM); against Streptococcus pyogenes, 20 µg/mL (≈ 49.8 µM); with Staphylococcus aureus [4], 200 µg/mL (≈ 498 µM); against Bacillus subtilis, 50 µg/mL (≈ 125 µM). Further, the MIC in assay [5] amounted to 20 µg/mL (≈ 49.8 µM); against Bacillus cereus, 100 µg/mL (≈ 249 µM). Moreover, the Activity in the assay listed under Rattus norvegicus worked out at 5.49.

In the case of `NC1C(OCc2ccc3c(c2O)C(=O)c2c(O)cccc2C3=O)OC(O)C(O)C1O` (configuration not stated), the minimal inhibitory concentration (MIC) with Staphylococcus aureus [1] was found to be 200 µg/mL (≈ 479 µM); in the assay on Staphylococcus aureus [2], 200 µg/mL (≈ 479 µM); in assay [3], 50 µg/mL (≈ 120 µM); against Streptococcus pyogenes, 50 µg/mL (≈ 120 µM); against Staphylococcus aureus [4], 100 µg/mL (≈ 240 µM); in the assay on Bacillus subtilis it was 50 µg/mL (≈ 120 µM). For the same compound, the MIC (in [5]; in the assay on Bacillus cereus) was 50 µg/mL (≈ 120 µM) throughout. The compound further gave an Activity in the assay listed under Rattus norvegicus of 10.5.

With `NC1C(OCc2cc(O)c3c(c2)C(=O)c2cccc(O)c2C3=O)OC(O)C(O)C1O` (configuration not stated), the MIC in the assay with Staphylococcus aureus [1] is 50 µg/mL (≈ 120 µM); in the assay on Staphylococcus aureus [2], above 200 µg/mL; in assay [3], 100 µg/mL (≈ 240 µM); in the assay with Streptococcus pyogenes, 10 µg/mL (≈ 24 µM); in the assay on Staphylococcus aureus [4], above 200 µg/mL; against Bacillus subtilis it was above 200 µg/mL. In addition, the MIC in assay [5] was 20 µg/mL (≈ 47.9 µM); against Bacillus cereus, 200 µg/mL (≈ 479 µM). Moreover, the Activity in the assay listed under Rattus norvegicus was determined as 10.1.

Turning to `COc1cccc2c1C(=O)c1c(O)c3c(c(O)c1C2=O)C[C@@](O)(C(=O)CO)C[C@@H]3O[C@H]1C[C@H](N)[C@H](O)[C@H](C)O1` [DOXORUBICIN], the MIC with Staphylococcus aureus [1] was 20 µg/mL (≈ 36.8 µM); in the assay with Staphylococcus aureus [2], 10 µg/mL (≈ 18.4 µM); in [3], 20 µg/mL (≈ 36.8 µM); with Streptococcus pyogenes, below 5 µg/mL; in the assay on Staphylococcus aureus [4], 200 µg/mL (≈ 368 µM); in the assay with Bacillus subtilis, 20 µg/mL (≈ 36.8 µM). In addition, the MIC in assay [5] is below 5 µg/mL; in the assay with Bacillus cereus, 10 µg/mL (≈ 18.4 µM).

In the case of `COc1cccc2c1C(=O)c1c(O)c3c(c(O)c1C2=O)C[C@@](O)(C(C)=O)C[C@@H]3O[C@H]1C[C@H](N)[C@H](O)[C@H](C)O1` [DAUNORUBICIN], the MIC is below 5 µg/mL with Staphylococcus aureus [1]; below 5 µg/mL against Staphylococcus aureus [2]; below 5 µg/mL in [3]; below 5 µg/mL in the assay with Streptococcus pyogenes; 20 µg/mL (≈ 37.9 µM) with Staphylococcus aureus [4]; below 5 µg/mL against Bacillus subtilis. Also, the MIC (in [5]; in the assay on Bacillus cereus) was below 5 µg/mL in each case. This compound also displayed an Activity in the assay filed under Rattus norvegicus of 2.76.

`NC1C(OCc2ccc3c(c2)C(=O)c2ccccc2C3=O)OC(O)C(O)C1O` (configuration not stated): the MIC in the assay with Staphylococcus aureus [1] was above 200 µg/mL; against Staphylococcus aureus [2] it was above 200 µg/mL; in assay [3] it was above 200 µg/mL; with Streptococcus pyogenes, 100 µg/mL (≈ 259 µM); in the assay on Staphylococcus aureus [4], above 200 µg/mL; in the assay with Bacillus subtilis, above 200 µg/mL. The MIC was 200 µg/mL (≈ 519 µM) in assay [5] and above 200 µg/mL against Bacillus cereus. The Activity in the assay filed under Rattus norvegicus came out at 2.31.
